# Experimental data as given in ChEMBL document CHEMBL5724801, “EUbOPEN Chemogenomics Library - Multiplex” (2024).
# Several values for one entry are separate records, joined by “and”; a condition that tells them apart may be missing. Equal values may be shown once.
# System: U2OS
# Test: Multiplex assay against U2OS
# Format: toxicity, cell-based
# Conditions: human
# In short: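 Live cells were stained at seeding with Hoechst33342, BioTracker Green Microtubule Cytoskeleton Dye, MitoTracker Red and Annexin V Alexa Fluor 680. Following compound addition, they were imaged on a CQ1 microscope at 37°C and 5% CO2 and gated by CellPathfinder machine learning into Hoechst high-intensity objects or normal cells, with normal cells split into healthy, pyknosed or fragmented nuclei and pyknosed cells into mitotic or apoptotic. Tubulin, mitochondrial-mass and membrane-permeability phenotypes are per cents of healthy-nucleus cells.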
# [1] = 12 h, 1 µM, compound concentration 1 uM
# [2] = 12 h, 10 µM, compound concentration 10 uM
# [3] = 24 h, 1 µM, compound concentration 1 uM
# [4] = 24 h, 10 µM, compound concentration 10 uM
# [5] = 48 h, 1 µM, compound concentration 1 uM
# [6] = 48 h, 10 µM, compound concentration 10 uM
smiles,measurement,setting,value
COc1c(Nc2ccc(S(C)(=O)=O)nc2C)ncnc1OC1CCN(C(=O)OC(C)C)CC1 [ADP-597],Population Apoptotic (%),[1],82% and 75%
same,Population Fragmented Nuclei (%),[1],23% and 13%
same,Population Healthy Nuclei (%),[1],68% and 78%
same,Population Hoechst High Intensity Objects (%),[1],2% and 3%
same,Population Membrane Permeable-Phenotype (%),[1],7% and 11%
same,Population Mitochondria Different-Phenotype (%),[1],1%
same,Population Mitotic Cells (%),[1],17% and 25%
same,Population Normal (%),[1],97% and 96%
same,Population Pyknosed Nuclei (%),[1],8%
same,Population Tubulin-Different-Phenotype (%),[1],5% and 2%
same,Total Cell Count,[1],208 and 95
same,Population Apoptotic (%),[2],93% and 85%
same,Population Fragmented Nuclei (%),[2],27% and 10%
same,Population Healthy Nuclei (%),[2],60% and 77%
same,Population Hoechst High Intensity Objects (%),[2],8% and 4%
same,Population Membrane Permeable-Phenotype (%),[2],7%
same,Population Mitochondria Different-Phenotype (%),[2],2% and 3%
same,Population Mitotic Cells (%),[2],6% and 14%
same,Population Normal (%),[2],91% and 95%
same,Population Pyknosed Nuclei (%),[2],11%
same,Population Tubulin-Different-Phenotype (%),[2],4% and 1%
same,Total Cell Count,[2],266 and 128
same,Population Apoptotic (%),[3],88% and 80%
same,Population Fragmented Nuclei (%),[3],24% and 12%
same,Population Healthy Nuclei (%),[3],67% and 79%
same,Population Hoechst High Intensity Objects (%),[3],3%
same,Population Membrane Permeable-Phenotype (%),[3],7% and 8%
same,Population Mitochondria Different-Phenotype (%),[3],3%
same,Population Mitotic Cells (%),[3],11% and 20%
same,Population Normal (%),[3],96%
same,Population Pyknosed Nuclei (%),[3],7% and 8%
same,Population Tubulin-Different-Phenotype (%),[3],3% and 5%
same,Total Cell Count,[3],239 and 129
same,Population Apoptotic (%),[4],88% and 83%
same,Population Fragmented Nuclei (%),[4],30% and 11%
same,Population Healthy Nuclei (%),[4],61% and 80%
same,Population Hoechst High Intensity Objects (%),[4],6% and 5%
same,Population Membrane Permeable-Phenotype (%),[4],8% and 6%
same,Population Mitochondria Different-Phenotype (%),[4],2% and 4%
same,Population Mitotic Cells (%),[4],12% and 16%
same,Population Normal (%),[4],93% and 94%
same,Population Pyknosed Nuclei (%),[4],8%
same,Population Tubulin-Different-Phenotype (%),[4],4% and 1%
same,Total Cell Count,[4],305 and 155
same,Population Apoptotic (%),[5],80% and 81%
same,Population Fragmented Nuclei (%),[5],19% and 20%
same,Population Healthy Nuclei (%),[5],72% and 67%
same,Population Hoechst High Intensity Objects (%),[5],2%
same,Population Membrane Permeable-Phenotype (%),[5],6% and 5%
same,Population Mitochondria Different-Phenotype (%),[5],5% and 4%
same,Population Mitotic Cells (%),[5],19% and 18%
same,Population Normal (%),[5],97%
same,Population Pyknosed Nuclei (%),[5],7% and 12%
same,Population Tubulin-Different-Phenotype (%),[5],2%
same,Total Cell Count,[5],339 and 185
same,Population Apoptotic (%),[6],79% and 92%
same,Population Fragmented Nuclei (%),[6],24% and 10%
same,Population Healthy Nuclei (%),[6],62% and 77%
same,Population Hoechst High Intensity Objects (%),[6],6% and 3%
same,Population Membrane Permeable-Phenotype (%),[6],6% and 4%
same,Population Mitochondria Different-Phenotype (%),[6],4% and 0%
same,Population Mitotic Cells (%),[6],20% and 8%
same,Population Normal (%),[6],93% and 96%
same,Population Pyknosed Nuclei (%),[6],13% and 11%
same,Population Tubulin-Different-Phenotype (%),[6],2%
same,Total Cell Count,[6],356 and 223
